Test results from ChEMBL document CHEMBL1125826, “Synthesis and biological activity of 5-amino- and 5-hydroxyquinolones, and the overwhelming influence of the remote N1-substituent in determining the structure-activity relationship” (1991).
Converted amounts (≈) assume the structure as drawn.

How the values were obtained:
Assay type in all cases: functional
[1] = system: Enterococcus faecalis; experiment: Antibacterial activity was determined against gram positive organism, Streptococcus faecalis MGH-2
Outline: (§1)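 MIC (µg/mL) by standard microtitration against a panel of 10 Gram-positive and Gram-negative organisms; values averaged from multiple experiments.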

[2] = system: Klebsiella pneumoniae; experiment: Antibacterial activity was determined against gram negative organism, Klebsiella pneumoniae MGH-2; outline: as §1
[3] = system: Staphylococcus aureus; experiment: Antibacterial activity was determined against gram positive organism, Staphylococcus aureus UC76; outline: as §1
[4] = system: Streptococcus pneumoniae; experiment: Antibacterial activity was determined against gram positive organism, Streptococcus pneumoniae SV-1; outline: as §1
[5] = system: Escherichia coli; experiment: The in vivo potency was determined in female charles river CD-1 mice infected with Escherichia coli after peroral administration; settings: for ED50: Escherichia coli, po, read-out: PD50
Outline: (§2)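 Acute lethal systemic infection in female CD-1 mice, 16 mice per route; single dose given orally by gavage at the time of challenge; median protective dose (PD50, mg/kg) determined.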

[6] = system: Bacteria; experiment: Antibacterial activity was determined against gram negative organism, Providencia rettgeri. M1771; outline: as §1
[7] = system: Streptococcus pneumoniae; experiment: The in vivo potency was determined in female charles river CD-1 mice infected with Streptococcus pneumoniae after peroral administration; settings: for ED50: Streptococcus pneumoniae, po, read-out: PD50; outline: as §2
[8] = system: Bacteria; experiment: MIC ratio measured as the mean MICs of gram-positive bacteria
Outline: (§3)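 Geometric mean of the microtitration MICs (µg/mL) over the Gram-negative organisms, and separately over the Gram-positive organisms, of the 10-strain panel; individual MICs averaged from multiple experiments.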

[9] = system: Escherichia coli; experiment: The in vivo potency was determined in female charles river CD-1 mice infected with Escherichia coli after sc administration; settings: for ED50: Escherichia coli, sc, read-out: PD50
Outline: (§4)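 Acute lethal systemic infection in female CD-1 mice, 16 mice per route; single subcutaneous dose given at the time of challenge; median protective dose (PD50, mg/kg) determined.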

[10] = system: Streptococcus pneumoniae; experiment: The in vivo potency was determined in female charles river CD-1 mice infected with Streptococcus pneumoniae after sc administration; settings: for ED50: Streptococcus pneumoniae, sc, read-out: PD50; outline: as §4
[11] = system: Streptococcus pyogenes; experiment: Antibacterial activity was determined against gram positive organism, Streptococcus pyogenes C203; outline: as §1
[12] = system: Streptococcus pyogenes; experiment: The in vivo potency was determined in female charles river CD-1 mice infected with Streptococcus pyogenes after sc administration; settings: for ED50: Streptococcus pyogenes, sc, read-out: PD50; outline: as §4
[13] = system: Pseudomonas aeruginosa; experiment: Antibacterial activity was determined against gram negative organism, Pseudomonas aeruginosa UI-18; outline: as §1
[14] = system: Streptococcus pyogenes; experiment: The in vivo potency was determined in female charles river CD-1 mice infected with Streptococcus pyogenes after peroral administration; settings: for ED50: Streptococcus pyogenes, po, read-out: PD50; outline: as §2
[15] = system: Staphylococcus aureus; experiment: Antibacterial activity was determined against gram positive organism, Staphylococcus aureus H228; outline: as §1
[16] = system: Escherichia coli; experiment: Antibacterial activity was determined against gram negative organism, Escherichia coli vogel; outline: as §1
[17] = system: Enterobacter cloacae; experiment: Antibacterial activity was determined against gram negative organism, Enterobacter cloacae MA2646
[18] = target: DNA gyrase (Escherichia coli) (UniProt P0AES6+P0AES4); experiment: Minimum inhibitory concentration against Escherichia coli DNA-gyrase in supercoiling assay
[19] = system: Bacteria; experiment: MIC ratio measured as the mean MICs of gram-negative bacteria; outline: as §3
[20] = Enterococcus faecalis, read-out: MIC
[21] = Klebsiella pneumoniae, read-out: MIC
[22] = Staphylococcus aureus, read-out: MIC
[23] = Streptococcus pyogenes, read-out: MIC
[24] = Escherichia coli, read-out: MIC
[25] = Enterobacter cloacae, read-out: MIC
[26] = Streptococcus pneumoniae, read-out: MIC
[27] = Pseudomonas aeruginosa, read-out: MIC

SMILES | MIC [1, 20] | MIC [2, 21] | MIC [3, 22] | ED50 [5] | Geometric mean MIC over Gram-positive bacteria (µg/mL) [8] | ED50 [9] | MIC [11, 23] | ED50 [12] | MIC [16, 24] | MIC [17, 25] | MIC [18] | MIC [4, 26] | MIC ([6]; Bacteria, read-out: MIC) | Geometric mean MIC over Gram-negative bacteria (µg/mL) [19] | ED50 [7] | ED50 [10] | MIC [13, 27] | ED50 [14] | MIC [15, 22] | other results
NC1CCN(c2c(F)cc3c(=O)c(C(=O)O)cn(C4CC4)c3c2Cl)C1 (stereo in doubt; 1f-4) [CLINAFLOXACIN] | 0.1 µg/mL (≈ 0.273 µM) | 0.05 µg/mL (≈ 0.137 µM) | 0.025 µg/mL (≈ 0.0683 µM) | 3 mg/kg | 0.075 | 0.5 mg/kg | 0.1 µg/mL (≈ 0.273 µM) | 4 mg/kg | 0.025 µg/mL (≈ 0.0683 µM) | 0.025 µg/mL (≈ 0.0683 µM) | – | – | – | – | – | – | – | – | – | MIC [4]: 0.1 µg/mL (≈ 0.273 µM); MIC [6]: 0.1 µg/mL (≈ 0.273 µM); PD50 [7]: 97 mg/kg; PD50 [10]: 11 mg/kg; MIC [13]: 0.2 µg/mL (≈ 0.547 µM); PD50 [14]: 43 mg/kg; MIC [15]: 0.1 µg/mL (≈ 0.273 µM)
CC1CN(c2c(F)c(N)c3c(=O)c(C(=O)O)cn(C4CC4)c3c2Cl)CCN1 (centres undefined) | 0.1 µg/mL (≈ 0.253 µM) | 0.1 µg/mL (≈ 0.253 µM) | 0.025 µg/mL (≈ 0.0633 µM) | 0.7 mg/kg | 0.057 | 0.3 mg/kg | 0.1 µg/mL (≈ 0.253 µM) | 4 mg/kg | 0.025 µg/mL (≈ 0.0633 µM) | 0.05 µg/mL (≈ 0.127 µM) | 3.8 µg/mL (≈ 9.62 µM) | 0.05 µg/mL (≈ 0.127 µM) | 0.2 µg/mL (≈ 0.507 µM) | 0.11 | 12 mg/kg | 9 mg/kg | 0.8 µg/mL (≈ 2.03 µM) | 6 mg/kg | 0.05 µg/mL (≈ 0.127 µM) | –
Nc1c(F)c(N2CCC(N)C2)c(F)c2c1c(=O)c(C(=O)O)cn2C1CC1 (centres undefined) | 0.05 µg/mL (≈ 0.137 µM) | 0.013 µg/mL (≈ 0.0357 µM) | 0.013 µg/mL (≈ 0.0357 µM) | 2 mg/kg | 0.029 | 1 mg/kg | 0.025 µg/mL (≈ 0.0686 µM) | 9 mg/kg | 0.006 µg/mL (≈ 0.0165 µM) | 0.006 µg/mL (≈ 0.0165 µM) | 0.5 µg/mL (≈ 1.37 µM) | 0.025 µg/mL (≈ 0.0686 µM) | 0.025 µg/mL (≈ 0.0686 µM) | 0.016 | 28 mg/kg | 8 mg/kg | 0.1 µg/mL (≈ 0.274 µM) | 20 mg/kg | 0.05 µg/mL (≈ 0.137 µM) | –
NC1CCN(c2c(F)cc3c(=O)c(C(=O)O)cn(C4CC4)c3c2F)C1 (centres undefined) | 0.1 µg/mL (≈ 0.286 µM) | 0.025 µg/mL (≈ 0.0716 µM) | 0.013 µg/mL (≈ 0.0372 µM) | 0.9 mg/kg | 0.044 | 0.2 mg/kg | 0.05 µg/mL (≈ 0.143 µM) | 6 mg/kg | 0.013 µg/mL (≈ 0.0372 µM) | 0.013 µg/mL (≈ 0.0372 µM) | 0.1 µg/mL (≈ 0.286 µM) | 0.05 µg/mL (≈ 0.143 µM) | 0.05 µg/mL (≈ 0.143 µM) | 0.029 | 8 mg/kg | 2 mg/kg | 0.1 µg/mL (≈ 0.286 µM) | 15 mg/kg | 0.05 µg/mL (≈ 0.143 µM) | –
C[C@@H]1CN(c2c(F)c(N)c3c(=O)c(C(=O)O)cn(C4CC4)c3c2F)C[C@H](C)N1 [SPARFLOXACIN] | 0.1 µg/mL (≈ 0.255 µM) | 0.05 µg/mL (≈ 0.127 µM) | 0.013 µg/mL (≈ 0.0331 µM) | 1 mg/kg | 0.05 | 0.4 mg/kg | 0.1 µg/mL (≈ 0.255 µM) | 13 mg/kg | 0.025 µg/mL (≈ 0.0637 µM) | 0.025 µg/mL (≈ 0.0637 µM) | 2.5 µg/mL (≈ 6.37 µM) | 0.05 µg/mL (≈ 0.127 µM) | 0.2 µg/mL (≈ 0.51 µM) | 0.087 | 17 mg/kg | 17 mg/kg | 0.8 µg/mL (≈ 2.04 µM) | 14 mg/kg | 0.05 µg/mL (≈ 0.127 µM) | –
NC1CCN(c2c(F)cc3c(=O)c(C(=O)O)cn(C4CC4)c3c2Cl)C1 (stereo in doubt; 1h-4) [CLINAFLOXACIN] | – | – | – | – | 0.029 | – | – | – | – | – | – | – | – | – | – | – | – | – | – | MIC [1]: 0.05 µg/mL (≈ 0.137 µM); MIC [2]: 0.025 µg/mL (≈ 0.0683 µM); MIC [3]: 0.013 µg/mL (≈ 0.0355 µM); MIC [4]: 0.025 µg/mL (≈ 0.0683 µM); PD50 [5]: 3 mg/kg; MIC [6]: 0.025 µg/mL (≈ 0.0683 µM); PD50 [7]: 14 mg/kg; PD50 [9]: 0.6 mg/kg; PD50 [10]: 5 mg/kg; MIC [11]: 0.05 µg/mL (≈ 0.137 µM); PD50 [12]: 4 mg/kg; MIC [13]: 0.05 µg/mL (≈ 0.137 µM); PD50 [14]: 10 mg/kg; MIC [15]: 0.025 µg/mL (≈ 0.0683 µM); MIC [16]: 0.025 µg/mL (≈ 0.0683 µM); MIC [17]: 0.025 µg/mL (≈ 0.0683 µM)
Nc1c(F)c(N2CCNCC2)c(F)c2c1c(=O)c(C(=O)O)cn2C1CC1 | 0.05 µg/mL (≈ 0.137 µM) | 0.025 µg/mL (≈ 0.0686 µM) | 0.013 µg/mL (≈ 0.0357 µM) | 0.8 mg/kg | 0.044 | 0.2 mg/kg | 0.1 µg/mL (≈ 0.274 µM) | 23 mg/kg | 0.013 µg/mL (≈ 0.0357 µM) | 0.013 µg/mL (≈ 0.0357 µM) | 0.5 µg/mL (≈ 1.37 µM) | 0.05 µg/mL (≈ 0.137 µM) | 0.05 µg/mL (≈ 0.137 µM) | 0.022 | 68 mg/kg | 27 mg/kg | 0.025 µg/mL (≈ 0.0686 µM) | 31 mg/kg | 0.05 µg/mL (≈ 0.137 µM) | –
